This note sets out measurements from ChEMBL document CHEMBL2331117 (J Med Chem, 2013).

Structures are written as SMILES. Converted amounts (≈) assume the structure as drawn.

Series [1] can be described thus: Kinetic solubility of the compound. Format: physicochemical. The following applies: read-out: Kinetic_solubility.
Series [2] is described as follows: Plasma concentration in mouse at 100 mg/kg, po after 1 hr. The arrangement: dose 100 mg/kg, route oral. Format: ADME, organism-based.
Series [3] concerns the target Cytochrome P450 2C9 (Homo sapiens, UniProt P11712). Nature of the series: Inhibition of CYP2C9 (unknown origin). Format: ADME.
The nature of series [4]: Inhibition of mTORC1 (unknown origin)-mediated 4EBP1 phosphorylation after 120 mins by ELISA. The arrangement: species or system Homo sapiens. (In general: In an ELISA, binding on a coated surface is turned into a signal by an enzyme label.)
Series [5] addresses Cytochrome P450 3A4 (Homo sapiens, UniProt P08684). Nature of the series: Inhibition of CYP3A4 (unknown origin). Format: ADME.
Series [6] can be described thus: Plasma concentration in mouse at 100 mg/kg, po after 4 hrs. Format: ADME, organism-based. The arrangement: dose 100 mg/kg, route oral.
Series [7] deals with Cytochrome P450 2D6 (Homo sapiens, UniProt P10635). Nature of the series: Inhibition of CYP2D6 (unknown origin). Format: ADME.
Cytochrome P450 2D6, sequence (P10635 whole entry): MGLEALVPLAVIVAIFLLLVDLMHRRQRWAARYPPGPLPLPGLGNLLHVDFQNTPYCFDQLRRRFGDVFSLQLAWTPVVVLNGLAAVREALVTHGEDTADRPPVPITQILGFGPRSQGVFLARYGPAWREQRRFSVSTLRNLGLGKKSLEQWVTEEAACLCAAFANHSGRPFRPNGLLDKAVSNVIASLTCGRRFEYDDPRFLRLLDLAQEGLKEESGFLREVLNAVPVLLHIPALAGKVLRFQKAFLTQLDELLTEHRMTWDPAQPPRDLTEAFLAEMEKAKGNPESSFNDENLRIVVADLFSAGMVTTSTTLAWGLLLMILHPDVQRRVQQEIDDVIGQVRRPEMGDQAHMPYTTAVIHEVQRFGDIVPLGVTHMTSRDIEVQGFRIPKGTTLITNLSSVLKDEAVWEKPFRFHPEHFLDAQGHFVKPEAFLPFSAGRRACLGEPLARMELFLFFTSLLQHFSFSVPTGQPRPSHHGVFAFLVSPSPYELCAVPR
Series [8] is described as follows: Metabolic stability in mouse liver microsomes after 30 mins. Format: ADME, Microsome. The following applies: read-out: Stability. In general terms: Liver microsomes are vesicles of endoplasmic reticulum, rich in cytochrome P450 enzymes.
A short description of series [9]: Apparent permeability across MDCK cells. Format: ADME, cell-based, Canis lupus familiaris. Particulars: dog.
Series [10] addresses T1, Cytochrome P450 2C8 (Homo sapiens, UniProt P10632).
T1 sequence (P10632 whole entry): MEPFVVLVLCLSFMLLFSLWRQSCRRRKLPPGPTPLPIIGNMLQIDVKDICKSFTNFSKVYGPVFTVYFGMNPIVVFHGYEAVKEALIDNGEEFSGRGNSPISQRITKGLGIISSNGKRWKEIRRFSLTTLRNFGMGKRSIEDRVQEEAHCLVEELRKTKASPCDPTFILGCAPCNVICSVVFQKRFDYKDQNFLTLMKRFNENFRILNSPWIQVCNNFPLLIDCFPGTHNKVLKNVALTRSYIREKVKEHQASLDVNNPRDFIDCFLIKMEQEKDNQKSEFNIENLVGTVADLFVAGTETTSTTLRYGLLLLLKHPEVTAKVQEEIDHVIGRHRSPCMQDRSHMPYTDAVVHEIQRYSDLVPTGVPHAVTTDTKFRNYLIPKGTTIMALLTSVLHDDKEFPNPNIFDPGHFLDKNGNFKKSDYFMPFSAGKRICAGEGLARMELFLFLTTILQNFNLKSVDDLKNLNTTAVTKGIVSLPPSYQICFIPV
The series can be described thus: Inhibition of CYP2C8 (unknown origin). Format: ADME.

Series [11] concerns the target Phosphatidylinositol 4,5-bisphosphate 3-kinase catalytic subunit alpha isoform (Homo sapiens, UniProt P42336). Nature of the series: Inhibition of PI3Kalpha (unknown origin) using PIP2 as substrate after 2 hrs by luminescence assay.
A short description of series [12]: Inhibition of mTORC1-mediated phosphorylation of S6 at serine 240/244 in human PC3 cells after 3 hrs by ELISA. Format: cell-based. The following applies: PC-3, 3 h.
A short description of series [13]: Inhibition of mTORC2-mediated phosphorylation of AKT at serine 473 in human PC3 cells after 2 hrs and 50 mins by ELISA. Format: cell-based. The following applies: PC-3. The procedure, abridged:
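Compound in 0.3% DMSO was added for 2 h 50 min, followed by 10 min stimulation with 20 ng/mL EGF. After formaldehyde fixation, pAKT (S473) and total AKT were detected by chemiluminescent cell ELISA. IC50 came from pAKT normalized to total AKT, relative to DMSO control. Mean, n ≥ 2.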

For series [14], the species on record is Homo sapiens. Nature of the series: Selectivity ratio of IC50 for PI3Kalpha (unknown origin) to IC50 for mTOR (unknown origin).

Phosphatidylinositol 4,5-bisphosphate 3-kinase catalytic subunit alpha isoform, sequence (P42336 whole entry, canonical isoform): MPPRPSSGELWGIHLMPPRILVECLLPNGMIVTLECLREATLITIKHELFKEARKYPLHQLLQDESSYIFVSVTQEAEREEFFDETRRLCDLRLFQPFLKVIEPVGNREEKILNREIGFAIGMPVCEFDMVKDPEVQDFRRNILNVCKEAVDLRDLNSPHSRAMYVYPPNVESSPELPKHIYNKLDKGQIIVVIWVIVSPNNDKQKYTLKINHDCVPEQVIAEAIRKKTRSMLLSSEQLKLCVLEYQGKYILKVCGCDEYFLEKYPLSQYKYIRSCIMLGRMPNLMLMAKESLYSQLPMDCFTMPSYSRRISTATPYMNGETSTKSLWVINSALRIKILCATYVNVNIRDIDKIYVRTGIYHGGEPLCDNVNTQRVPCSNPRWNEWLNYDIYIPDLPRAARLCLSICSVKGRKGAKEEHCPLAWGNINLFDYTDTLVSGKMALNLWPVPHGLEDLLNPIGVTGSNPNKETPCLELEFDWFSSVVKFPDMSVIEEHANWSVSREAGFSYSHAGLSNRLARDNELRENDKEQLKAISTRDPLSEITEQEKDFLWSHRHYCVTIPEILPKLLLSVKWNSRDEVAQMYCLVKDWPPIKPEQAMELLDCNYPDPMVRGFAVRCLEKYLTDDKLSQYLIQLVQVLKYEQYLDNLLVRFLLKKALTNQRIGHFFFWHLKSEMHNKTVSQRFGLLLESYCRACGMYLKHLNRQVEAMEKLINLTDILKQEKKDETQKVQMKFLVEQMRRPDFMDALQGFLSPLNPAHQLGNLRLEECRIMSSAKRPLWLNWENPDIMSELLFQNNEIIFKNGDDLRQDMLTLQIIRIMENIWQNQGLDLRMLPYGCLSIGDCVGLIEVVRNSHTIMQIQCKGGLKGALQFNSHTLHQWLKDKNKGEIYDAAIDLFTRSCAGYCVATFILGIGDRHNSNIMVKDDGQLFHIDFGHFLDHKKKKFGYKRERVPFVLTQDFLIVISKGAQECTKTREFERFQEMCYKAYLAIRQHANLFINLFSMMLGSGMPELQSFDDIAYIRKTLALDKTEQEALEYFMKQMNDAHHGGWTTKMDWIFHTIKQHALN
Cytochrome P450 2C9, sequence (P11712 whole entry): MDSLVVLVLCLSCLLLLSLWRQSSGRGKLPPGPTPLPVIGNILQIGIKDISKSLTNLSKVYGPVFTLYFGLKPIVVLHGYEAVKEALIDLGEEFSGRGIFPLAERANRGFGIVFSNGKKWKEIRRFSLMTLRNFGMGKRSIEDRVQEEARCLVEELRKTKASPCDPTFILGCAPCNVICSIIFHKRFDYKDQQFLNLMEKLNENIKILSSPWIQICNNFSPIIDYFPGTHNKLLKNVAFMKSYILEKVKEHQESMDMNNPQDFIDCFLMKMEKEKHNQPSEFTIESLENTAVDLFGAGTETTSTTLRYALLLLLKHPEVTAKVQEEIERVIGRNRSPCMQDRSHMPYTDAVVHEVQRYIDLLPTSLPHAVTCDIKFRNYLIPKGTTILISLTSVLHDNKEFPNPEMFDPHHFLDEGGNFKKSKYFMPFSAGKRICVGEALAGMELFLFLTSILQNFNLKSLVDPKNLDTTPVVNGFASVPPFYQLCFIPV
Cytochrome P450 3A4, sequence (P08684 whole entry): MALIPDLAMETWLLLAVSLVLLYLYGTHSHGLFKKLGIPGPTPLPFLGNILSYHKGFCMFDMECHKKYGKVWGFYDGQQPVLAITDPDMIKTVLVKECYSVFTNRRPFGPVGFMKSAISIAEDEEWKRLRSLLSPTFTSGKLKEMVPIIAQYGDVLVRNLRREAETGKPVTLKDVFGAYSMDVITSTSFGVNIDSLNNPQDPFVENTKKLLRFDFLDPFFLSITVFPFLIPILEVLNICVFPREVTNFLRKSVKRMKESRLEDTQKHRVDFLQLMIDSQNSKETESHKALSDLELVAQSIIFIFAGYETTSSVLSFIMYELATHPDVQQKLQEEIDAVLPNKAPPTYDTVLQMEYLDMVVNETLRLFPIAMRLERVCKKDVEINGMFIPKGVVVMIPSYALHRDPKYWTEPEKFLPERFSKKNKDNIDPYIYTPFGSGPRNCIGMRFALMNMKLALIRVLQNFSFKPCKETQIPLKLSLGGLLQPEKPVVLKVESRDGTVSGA

In general, IC50 refers to the concentration at which inhibition is half-maximal. As usually defined, the Papp is the rate of passage across a membrane or cell layer, normalised by area and donor concentration. For `O=C(c1ccc(C(=O)C(F)(F)F)cc1)N1CCOc2ccc(-c3ccc4nc[nH]c4c3)cc2C1`, the solubility kinetic in [1] is less than 1 µM. Moreover, in series [2], the concentration at 1 h was found to be 1500 nM. Besides, the INH came out at 0.8 µM in series [3], 2.3 µM in series [5], 4 µM in series [7] and 6.2 µM in series [10]. In addition, the IC50 is 0.0023 µM in series [4], 0.089 µM in series [11] and 0.151 µM in series [12]. The same compound had a concentration at 4 h in [6] of 400 nM. Besides, the remaining at 0.5 h in series [8] came out at 49%. In addition, the Papp in series [9] amounted to 0.98 ×10⁻⁶ cm/s.

Turning to `CS(=O)(=O)c1ccc(C(=O)N2CCOc3ccc(-c4ccc5nc[nH]c5c4)cc3C2)cc1`, the concentration at 1 h in series [2] turned out to be 7800 nM. The INH is 3 µM in [3], 3.8 µM in series [5], 8.1 µM in series [7] and more than 20 µM in series [10]. The half-inhibitory concentration (IC50) in series [4] turned out to be 0.0044 µM; in [13], 0.805 µM; in series [11], 0.67 µM; in series [12] it was 0.342 µM. In series [6], this compound yielded a concentration at 4 h of 1000 nM. In series [8], the remaining at 0.5 h turned out to be 82%.

As for `O=C(c1ccc(C(=O)C(F)(F)F)cc1)N1CCOc2ccc(-c3cnc4ccccc4c3)cc2C1`, in series [1], the solubility kinetic stood at 40.1 µM (≈ 19.1 µg/mL). Also, the IC50 in [4] turned out to be 0.095 µM; in series [11] it was 0.398 µM. For the same compound, the Ratio IC50 in [14] is 4. Further, in [9], the Papp was 1.69 ×10⁻⁶ cm/s.
